Results reported in ChEMBL document CHEMBL4321800, “Synthesis, Identification, and Structure-Activity Relationship Analysis of GATA4 and NKX2-5 Protein-Protein Interaction Modulators” (J Med Chem, 2019).

Target: GATA4/NKX2-5 (Mus musculus) (UniProt Q08369+P42582)
Experiment: Modulation of mouse GATA4/mouse NKX2-5 protein-protein interaction expressed in Chlorocebus aethiops COS1 cells harboring 3xHA reporter gene assessed as transcriptional synergy at 10 uM after 24 hrs by luciferase reporter gene assay relative to control
Assay type: cell-based
Outline: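 COS-1 cells seeded 14 000/well, grown overnight, then transfected for 6 h in serum- and antibiotic-free medium with pGL3-3xHA reporter (three NKX2-5 sites, 100 ng/well) plus pMT2-GATA4 and pMT2-NKX2-5 (total 50 ng/well), Fugene 6 at 1:3 DNA/reagent. Compound or 0.1% DMSO vehicle for 24 h, then luminescence read. Triplicates, Grubbs outliers removed, expressed as % of control.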

Row | Activity [%] | Structure (SMILES)
1 | 67 | CCN(CCO)c1ccc(NC(=O)c2c(-c3ccccc3)noc2C)cc1
2 | 100 | Cc1onc(-c2ccccc2)c1COc1ccc(C(=O)OCc2ccoc2)cc1
3 | 62 | CCN(CC)c1ccc(NC(=O)c2cnn(C)c2-c2ccccc2)cc1
4 | 110 | CCN(CC)c1ccc(/N=C(\SCCF)c2c(-c3ccccc3)noc2C)cc1
5 | 100 | CCN(CC)c1ccc(NC(=O)c2c(-c3ccccn3)noc2C)cc1
6 | 75 | CCN(c1ccc(NC(=O)c2c(-c3ccccc3)noc2C)cc1[N+](=O)[O-])C(C)C
7 | 110 | CCN(CC)c1ccc(NC(=O)c2c[nH]nc2-n2cnnn2)cc1
8 | 87 | CCC(O)c1ccc(OCc2c(-c3ccccc3)noc2C)cc1 (racemic)
9 | 100 | CCN(CC)c1ccc(/N=C/c2c(-c3ccccc3)noc2C)cc1
10 | 86 | CCN(CC)c1ccc(/N=C(\SC)c2c(-c3ccccc3)noc2C)cc1
11 | 110 | CCN(CC)c1ccc(NC(=O)c2ccsc2)cc1
12 | 84 | CCN(CC)c1ccc(NC(=O)c2c(-c3ccccc3[N+](=O)[O-])noc2C)cc1
13 | 92 | CCN(CC)C(=O)c1ccc(OCc2c(-c3ccccc3)noc2C)cc1
14 | 82 | CCN(CC)c1ccc(CN(C)c2c(-c3ccccc3)noc2C)cc1
15 | 89 | CCN(CC)c1ccc(NC(=O)c2c(-c3cc(Br)cs3)noc2C)cc1
16 | 91 | CCN(CC)c1ccc(N(C)C(=S)c2c(-c3ccccc3)noc2C)cc1
17 | 100 | CCN(CC)c1ccc(NC(=O)c2c(-c3ccc([N+](=O)[O-])cc3)noc2C)cc1
18 | 66 | CCN(CC)c1ccc(N(Cc2ccccc2)C(=O)c2c(-c3ccccc3)noc2C)cc1
19 | 85 | CCN(CC)c1ccc(CN(C(=O)Nc2ccc(C#N)cc2)c2c(-c3ccccc3)noc2C)cc1
20 | 100 | CCN(CC)c1ccc(NCc2c(-c3ccccc3)noc2C)cc1
21 | 79 | Cc1onc(-c2ccccc2)c1C(=O)Nc1ccc2c(c1)C(=O)CC2
22 | 94 | CCN(CC)c1ccc(C(=O)Nc2c(-c3ccccc3)noc2C)cc1

Row | Activity [%] | Structure (SMILES)
23 | 98 | CCN(CC)c1ccc(NS(=O)(=O)c2c(-c3ccccc3)noc2C)cc1
24 | 93 | Cc1cc(NC(=O)c2c(-c3ccccc3)noc2C)ccc1C(C)C
25 | 110 | Cc1onc(-c2ccccc2)c1C(=O)Nc1ccc(C(=O)OCCN(C)C)cc1
26 | 110 | CCCOC(=O)c1ccc(OCc2c(-c3ccccc3)noc2C)cc1
27 | 100 | CCN(CC)c1ccc(NC(=O)c2ccoc2CCc2cccs2)cc1
28 | 110 | CCN(CC)c1ccc(NC(=O)C2CCCC2)cc1
29 | 84 | CCN(CC)c1ccc(NC(=O)c2c(-c3ccccc3)nnn2C)cc1
30 | 76 | CCN(c1ccc(NC(=O)c2c(-c3ccccc3)noc2C)cc1N)C(C)C
31 | 87 | CCN(CC)c1ccc(NC(=O)c2c(-c3ccccc3)nnc3ccccc23)cc1
32 | 99 | Cc1onc(-c2ccccc2)c1C(=O)Nc1ccc(N(C)C)cc1
33 | 100 | CCN(CC)c1ccc(NC(=O)c2nn(-c3ccccc3)nc2C)cc1
34 | 96 | CCN(CC)c1ccc(/C=N/c2c(-c3ccccc3)noc2C)cc1
35 | 97 | Cc1onc(-c2ccccc2)c1C(=O)Nc1ccc(OCCN2CCOCC2)cc1
36 | 110 | CCN(CC)c1ccc(NC(=O)c2c(-c3c(Cl)cccc3Cl)noc2C)cc1
37 | 69 | CCN(CC)c1ccc(NC(=O)c2c(-c3ccccc3)noc2C)cc1Cl
38 | 70 | CCN(CC)c1ccc(NC(=O)c2c(-c3ccc(Br)cc3)noc2C)cc1
39 | 99 | Cc1onc(-c2ccccc2)c1COc1ccc(C(=O)OCC(C)C)cc1
40 | 99 | CCN(CC)c1ccc(NC(=S)c2c(-c3ccccc3)noc2C)cc1
41 | 120 | CCN(CC)c1ccc(NC(=O)c2ncoc2-c2ccco2)cc1
42 | 83 | CC[N+](C)(c1ccc(NC(=O)c2c(-c3ccccc3)noc2C)cc1)C(C)C (centres undefined)
43 | 85 | CCN(CC)c1ccc(NC(=O)c2cc(-c3ccc(Br)cc3)oc2C(F)(F)F)cc1
44 | 91 | CCN(CC)c1ccc(NC(=O)c2c(-c3ccccc3)nnn2CCOC)cc1
